The source of these data is ChEMBL document CHEMBL1140435, “Synthesis and evaluation of cyclic secondary amine substituted phenyl and benzyl nitrofuranyl amides as novel antituberculosis agents” (J Med Chem, 2005).

In brackets after ≈: the same amount, converted by molar mass.

Data set [1] has as its system Mycobacterium tuberculosis. Put plainly: Activity against Mycobacterium tuberculosis H37Rv. In kind it is functional.
Data set [2] can be described thus: Tmax in female C57BL/6 mice administered with 300 mg/kg, po. As to conditions: C57BL/6, mouse, in vivo. In kind it is ADME, organism-based. On the set-up: dose 300 mg/kg, route oral. In outline: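 8–10 week old female C57BL/6 mice given one oral gavage dose, generally 300 mg/kg, below the maximum tolerated dose; HCl salts where possible. Tail-vein bleeds were taken from 3 mice at 20 min, 2, 4 and 8 h, and the serum was collected. […] Tmax and half-life were read off the concentration–time curve.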

Data set [3] in a line: Oral bioavailability in female C57BL/6 mice administered with 300 mg/kg, po. As to conditions: C57BL/6, mouse, in vivo. In kind it is ADME, organism-based. In outline: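 Graded Low (BF 1–20), Medium (21–80) or High (>80). Serum was serially diluted with naive mouse serum and added to H37Rv at 10^4 CFU/well, then incubated at 35 °C. Wells scored positive if OD600 was <50% of the untreated control.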

The subject of the next data set is Mus musculus. Put plainly: Maximum concentration in female C57BL/6 mice administered with 300 mg/kg, po. In kind it is ADME, organism-based. Also on record: dose 300 mg/kg, route oral. The note with it: in vivo. In outline: (§1)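 8–10 week old female C57BL/6 mice given one oral gavage dose, generally 300 mg/kg, below the maximum tolerated dose; HCl salts where possible. Tail-vein bleeds were taken from 3 mice at 20 min, 2, 4 and 8 h, and the serum was collected. Tmax and half-life were read off the concentration–time curve.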

For data set [4], the system named is Mycobacterium tuberculosis. Put plainly: Viable number of Mycobacterium tuberculosis colonies in lungs of infected mice after 9 days of administration of 300 mg/kg. It is filed as functional, Lung. In outline:
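GKO mice infected by low-dose aerosol delivering ~50 bacilli to the lungs. Treatment began 18 days post-infection: 9 daily doses at 300 mg/kg. At day 27 post-infection, lung homogenates were serially diluted onto 7H11 agar and incubated at 37 °C in ambient air for 4 weeks. Result given as Log10 CFU ± SEM and Log10 reduction versus untreated controls.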

Data set [5] in a line: Half life in female C57BL/6 mice administered with 300 mg/kg, po. In kind it is ADME, organism-based. Also on record: dose 300 mg/kg, route oral. The note with it: C57BL/6, mouse, in vivo. In outline: as §1

For the molecule `O=C(Nc1ccc(N2CCN(Cc3ccccc3)CC2)cc1)c1ccc([N+](=O)[O-])o1`, the MIC50 (as a rule, an inhibitory concentration at the 50% level, which refers to growth in some studies and to a panel of isolates in others) in data set [1] was determined as 0.8 µg/mL (≈ 1.97 µM).

Molecule `O=C(NCc1ccc(N2CCN(CC3CC3)CC2)cc1)c1ccc([N+](=O)[O-])o1` registered an MIC50 in data set [1] of 0.05 µg/mL (≈ 0.13 µM).

In data set [1], `O=C(Nc1cccc(N2CCN(Cc3ccccc3)CC2)c1)c1ccc([N+](=O)[O-])o1` returned an MIC50 of 12.5 µg/mL (≈ 30.8 µM).

Molecule `O=C(Nc1ccc(N2CCOCC2)cc1)c1ccc([N+](=O)[O-])o1` had an MIC50 in data set [1] of 3.13 µg/mL (≈ 9.86 µM).

`O=C(NCc1ccc(N2CCSCC2)c(F)c1)c1ccc([N+](=O)[O-])o1`: the MIC50 in data set [1] was found to be 0.8 µg/mL (≈ 2.19 µM).

On to `CN(C)c1ccc(CNC(=O)c2ccc([N+](=O)[O-])o2)cc1.Cl`, for which, in data set [2], the Tmax (in general, the time from dosing to the highest level) stood at 30 min.

Regarding `O=C(NCc1ccc(N2CCSCC2)cc1)c1ccc([N+](=O)[O-])o1`, the bioavailability (commonly the share of a dose that reaches the circulation, judged against a reference dose that is usually intravenous) in data set [3] was 1%. The concentration in the data set with Mus musculus peaked (Cmax) at 820 ng/mL. Also, in data set [4], the Log10 cfu is on record as 7.53. In addition, in data set [1], the MIC50 was 0.1 µg/mL (≈ 0.288 µM).

As for `CN1CCN(c2ccc(CNC(=O)c3ccc([N+](=O)[O-])o3)cc2)CC1`, the MIC50 in data set [1] was 0.2 µg/mL (≈ 0.581 µM).

In turn, `O=C(NCc1cccc(N2CCN(Cc3ccccc3)CC2)c1)c1ccc([N+](=O)[O-])o1` displayed an MIC50 in data set [1] of 0.1 µg/mL (≈ 0.238 µM).

As for `CN1CCN(c2ccc(CNC(=O)c3ccc([N+](=O)[O-])o3)cc2F)CC1.Cl`, the Tmax in data set [2] worked out at 30 min.

Molecule `O=C(Nc1cccc(N2CCC(Cc3ccccc3)CC2)c1)c1ccc([N+](=O)[O-])o1` registered an MIC50 in data set [1] of 12.5 µg/mL (≈ 30.8 µM).

For the molecule `O=C(NCc1ccc(N2CCC(Cc3ccccc3)CC2)c(F)c1)c1ccc([N+](=O)[O-])o1`, the MIC50 in data set [1] was 0.2 µg/mL (≈ 0.457 µM).

In data set [1], `O=C(NCc1ccc(N2CCOCC2)c(F)c1)c1ccc([N+](=O)[O-])o1` displayed an MIC50 of 0.4 µg/mL (≈ 1.15 µM).

Take `Cl.O=C(NCc1cccc(N2CCN(Cc3ccccc3)CC2)c1)c1ccc([N+](=O)[O-])o1`: the half-life (commonly the time needed for the level to fall by half in the phase considered) in data set [5] is 78 min. For the same molecule, the bioavailability in data set [3] was determined as 21%. In addition, the Tmax in data set [2] was 30 min. For the same molecule, the Cmax (as a rule, the highest concentration seen after dosing) in the data set with Mus musculus turned out to be 1640 ng/mL.

As to `Cl.O=C(NCc1ccc(N2CCN(Cc3ccccc3)CC2)cc1)c1ccc([N+](=O)[O-])o1`, the half-life in data set [5] was 66 min. Also, in data set [3], the bioavailability is over 80%. Further, the time of peak concentration (Tmax) in data set [2] amounted to 30 min. Besides, the maximum concentration (Cmax) with Mus musculus is 2240 ng/mL.

In turn, `O=C(Nc1ccc(N2CCN(c3ccccn3)CC2)cc1)c1ccc([N+](=O)[O-])o1` returned an MIC50 in data set [1] of 0.4 µg/mL (≈ 1.02 µM).

Consider `O=C(Nc1ccc(N2CCC(Cc3ccccc3)CC2)cc1)c1ccc([N+](=O)[O-])o1`, for which the MIC50 in data set [1] is 3.13 µg/mL (≈ 7.72 µM).

Regarding `O=C(Nc1cccc(N2CCN(c3ccccn3)CC2)c1)c1ccc([N+](=O)[O-])o1`, in data set [1], the MIC50 is 3.13 µg/mL (≈ 7.96 µM).

`CN1CCN(c2ccc(NC(=O)c3ccc([N+](=O)[O-])o3)cc2)CC1`: in data set [1], the MIC50 is 12.5 µg/mL (≈ 37.8 µM).

The molecule `CN1CCN(c2cccc(CNC(=O)c3ccc([N+](=O)[O-])o3)c2)CC1` registered an MIC50 in data set [1] of 3.12 µg/mL (≈ 9.07 µM).

Molecule `CN1CCN(c2cccc(NC(=O)c3ccc([N+](=O)[O-])o3)c2)CC1` returned an MIC50 in data set [1] of 12.5 µg/mL (≈ 37.8 µM).

`O=C(NCc1ccc(N2CCC(Cc3ccccc3)CC2)cc1)c1ccc([N+](=O)[O-])o1`: the MIC50 in data set [1] is 0.8 µg/mL (≈ 1.91 µM).

In turn, `O=C(NCc1ccc(N2CCN(Cc3ccccc3)CC2)cc1)c1ccc([N+](=O)[O-])o1` returned a Log10 cfu in data set [4] of 7.92. The molecule also displayed an MIC50 in data set [1] of 0.0125 µg/mL (≈ 0.0297 µM).

`O=C(NCc1ccc(N2CCN(Cc3ccccc3)CC2)c(F)c1)c1ccc([N+](=O)[O-])o1` came in with a bioavailability in data set [3] of 21%. The same molecule had a Cmax with Mus musculus of 1640 ng/mL. Also, the Log10 cfu in data set [4] came out at 7.65. In data set [1], this molecule showed an MIC50 of 0.025 µg/mL (≈ 0.057 µM).

In turn, `O=C(NCc1ccc(N2CCOCC2)cc1)c1ccc([N+](=O)[O-])o1` returned a bioavailability in data set [3] of 21%. In the data set with Mus musculus, this molecule gave a maximum concentration (Cmax) of 3000 ng/mL. In data set [1], this molecule registered an MIC50 of 0.2 µg/mL (≈ 0.604 µM).

`O=C(NCc1ccc(N2CC[S+]([O-])CC2)cc1)c1ccc([N+](=O)[O-])o1` had an MIC50 in data set [1] of 3.13 µg/mL (≈ 8.61 µM).

As to `Cl.O=C(NCc1ccc(N2CCN(CC3CC3)CC2)cc1)c1ccc([N+](=O)[O-])o1`, the time of peak concentration (Tmax) in data set [2] was 30 min.

In data set [1], `O=C(Nc1cccc(N2CCOCC2)c1)c1ccc([N+](=O)[O-])o1` returned an MIC50 of 3.13 µg/mL (≈ 9.86 µM).

Turning to `O=C(NCc1cccc(N2CCC(Cc3ccccc3)CC2)c1)c1ccc([N+](=O)[O-])o1`, the MIC50 in data set [1] was 1.56 µg/mL (≈ 3.72 µM).

In data set [4], `CN(C)c1ccc(CNC(=O)c2ccc([N+](=O)[O-])o2)cc1` showed a Log10 cfu of 7.46. For the same molecule, the MIC50 in data set [1] stood at 0.1 µg/mL (≈ 0.346 µM).

Take `NNC(=O)c1ccncc1` [ISONIAZID]: in data set [3], the bioavailability is over 80%. The highest concentration (Cmax) in the data set with Mus musculus is over 38400 ng/mL. This molecule also showed a Log10 cfu in data set [4] of 3.88.

`O=C(NCc1ccc(N2CCS(=O)(=O)CC2)cc1)c1ccc([N+](=O)[O-])o1` returned an MIC50 in data set [1] of 12.2 µg/mL (≈ 32.3 µM).

`CN1CCN(c2ccc(CNC(=O)c3ccc([N+](=O)[O-])o3)cc2F)CC1` yielded an MIC50 in data set [1] of 0.8 µg/mL (≈ 2.21 µM).

In turn, `CN1CCN(/N=C\c2ccc(CNC(=O)c3ccc([N+](=O)[O-])o3)cc2)CC1` gave an MIC50 in data set [1] of 0.4 µg/mL (≈ 1.08 µM).
